Published values of several laboratories.
Compare with care: the assays were run in different laboratories.
Target: Beta-2 adrenergic receptor (ADRB2, Homo sapiens, UniProt P07550)

O=C(NC[C@H](O)CO)[C@@H]1C[C@H](c2ccccc2)CCN1 (mixture of isomers) — inhibition (ligand displacement, radioligand; 10 µM): -15.9%
CC(Cc1ccc2c(c1)OCO2)NCC(O)c1ccc(O)c(O)c1 (centres unmarked) — Emax (β-arrestin recruitment, agonist): 131%
COCc1c(-c2cc3cc(C)cc(OC)c3s2)c2c(N)ncnn2c1CN1CCNC(=O)C1 — inhibition (ligand displacement, radioligand; 10 µM): 14%
O=C(Nc1cccnn1)N1CCN([C@@H]2CCOc3cc(C(F)(F)F)ccc32)CC1 — inhibition (cell-free assay; 20 µM): 10%
Nc1ncc(-c2nc(N3CCOCC3)nc(N3CCOCC3)n2)c(C(F)F)n1 — remaining signal (cell-free assay, radioligand; 10 µM): 98%
COc1ccc(S(=O)(=O)N2CCCCC2)cc1C — inhibition (ligand displacement, radioligand; 10 µM): < 30%
Cn1cncc1[C@@](O)(COc1ccc(C#N)cc1-c1ccc(OC(F)(F)F)cc1)c1ccc(C#N)cc1 — inhibition (ligand displacement; 10 µM): 23.1%
CC(C)Cn1cnc2c(N)nc3ccccc3c21 — inhibition (ligand displacement, radioligand; 10 µM): 18%
CN(CCN1CCC(OC(=O)Nc2ccccc2-c2ccccc2)CC1)C(=O)c1ccc(CN2CCC(C(N)=O)CC2)cc1 — inhibition (ligand displacement, radioligand; 1 µM): -1%
Clc1ccc2c(C3CCN(CCc4c[nH]c5ccccc45)CC3)c[nH]c2c1 — inhibition (ligand displacement, radioligand; 10 µM): 91%
CC(C)N1CCC[C@H]1CNC(=O)c1cn(C2CCCC2)c(=O)c2c1c1ccccc1n2C — inhibition (ligand displacement, radioligand; 10 µM): -8%
Cc1c(N2CCNCC2)nc2ccc(Br)cc2c1C(=O)NC[C@H](CCC(=O)O)c1ccccc1Cl — inhibition (ligand displacement; 10 µM): 18.4%
c1ccc(C(NCCNC(c2ccccc2)c2ccccc2)c2ccccc2)cc1 — inhibition (cell-free assay; 10 µM): 1%
CCN(CC)CCCC[C@H](NC(=O)[C@H](CC(C)C)NC(=O)[C@H](C)NC(=O)[C@H](Cc1ccccc1)NC(=O)c1ccc(C(C)(C)C)cc1)C(=O)N[C@@H](CO)C(=O)OC — remaining binding (ligand displacement, radioligand; 10 µM): 101%
